The record followed here is ChEMBL document CHEMBL1122050, “Synthesis of prostanoids with bicyclo[2.2.1]heptane, bicyclo[3.1.1]heptane, and bicyclo[2.2.2]octane ring systems. Activities of 15-hydroxy epimers on human platelets” (J Med Chem, 1982).

Calls of active or inactive are those of the source.

For experiment [1], the species on record is Homo sapiens. Briefly: Compound was evaluated for aggregation properties on human platelets at 5 uM; Reversible. In kind it is functional. Put shortly:
(§1)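 Citrated human platelet-rich plasma mixed with Krebs solution and 0.9% NaCl, preincubated 2 min at 37 °C. Aggregation recorded in a Born-type aggregometer. The value is the concentration giving a primary aggregation response of 20 chart-recorder units; irreversible aggregation corresponds to 80–90 units. Each value is the mean of single determinations on PRP from at least three donors.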

The species named for experiment [2] is Homo sapiens. In words: Compound was evaluated for aggregation properties on human platelets at 10/1.4 uM (Dose ratio defined as the ratio of the concentrations of the agonist producing recorder unit responses in the presence and in the absence of the inhibitor); Inhibition. In kind it is functional.
The species named for experiment [3] is Homo sapiens. Briefly: Compound was evaluated for aggregation properties on human platelets at 20 uM (highest concentration tested); No effect. In kind it is functional, organism-based.
For experiment [4], the species on record is Homo sapiens. In words: Compound was evaluated for aggregation properties on human platelets at 0.72 uM; Irreversible. In kind it is functional. In a few lines: as §1
For experiment [5], the species on record is Homo sapiens. In words: Compound was evaluated for aggregation properties on human platelets at 80 uM (highest concentration tested); Shape change only. In kind it is functional, organism-based.
The species entered for experiment [6] is Homo sapiens. In words: Compound was evaluated for aggregation properties on human platelets at 6.2 uM; Irreversible. In kind it is functional. Put shortly:
as §1

For experiment [7], the species on record is Homo sapiens. In words: Compound was evaluated for aggregation properties on human platelets at 0.14 uM; Irreversible. In kind it is functional. In a few lines: as §1
The species entered for experiment [8] is Homo sapiens. Briefly: Compound was evaluated for aggregation properties on human platelets at 20 uM (highest concentration tested); Shape change only. In kind it is functional, organism-based.
The species named for experiment [9] is Homo sapiens. In words: Compound was evaluated for aggregation properties on human platelets at 1.7 uM; Irreversible. In kind it is functional. In a few lines: as §1
For experiment [10], the species on record is Homo sapiens. Briefly: Compound was evaluated for aggregation properties on human platelets at 15 uM; Reversible. In kind it is functional. In a few lines:
as §1

Experiment [11] is filed under the species Homo sapiens. Briefly: Compound was evaluated for aggregation properties on human platelets at 0.31 uM; Irreversible. In kind it is functional. In a few lines: as §1
Experiment [12] is filed under the species Homo sapiens. Briefly: Compound was evaluated for aggregation properties on human platelets at 0.23 uM; Irreversible. In kind it is functional. Put shortly:
as §1

For experiment [13], the species on record is Homo sapiens. Briefly: Compound was evaluated for aggregation properties on human platelets at 0.26 uM; Irreversible. In kind it is functional. Put shortly: as §1
Experiment [14] is filed under the species Homo sapiens. In words: Compound was evaluated for aggregation properties on human platelets at 0.19 uM; Irreversible. In kind it is functional. In a few lines: as §1
Experiment [15] is filed under the species Homo sapiens. In words: Compound was evaluated for aggregation properties on human platelets at 10/1.3 uM (Dose ratio defined as the ratio of the concentrations of the agonist producing recorder unit responses in the presence and in the absence of the inhibitor); Inhibition. In kind it is functional.
The species entered for experiment [16] is Homo sapiens. In words: Compound was evaluated for aggregation properties on human platelets at 3.5 uM; Irreversible. In kind it is functional. In a few lines:
as §1

The species entered for experiment [17] is Homo sapiens. In words: Compound was evaluated for aggregation properties on human platelets at 10/25 uM (Dose ratio defined as the ratio of the concentrations of the agonist producing recorder unit responses in the presence and in the absence of the inhibitor); Inhi bition. In kind it is functional, organism-based.
The species entered for experiment [18] is Homo sapiens. In words: Compound was evaluated for aggregation properties on human platelets at 2.5/4.8 uM (Dose ratio defined as the ratio of the concentrations of the agonist producing recorder unit responses in the presence and in the absence of the inhibitor); In hibition. In kind it is functional, organism-based.
The species entered for experiment [19] is Homo sapiens. In words: Compound was evaluated for aggregation properties on human platelets at 10/2.9 uM (Dose ratio defined as the ratio of the concentrations of the agonist producing recorder unit responses in the presence and in the absence of the inhibitor); Inhibition. In kind it is functional.
Experiment [20] is filed under the species Homo sapiens. Briefly: Compound was evaluated for aggregation properties on human platelets at 80 uM (highest concentration tested); No effect. In kind it is functional, organism-based.
Experiment [21] is filed under the species Homo sapiens. In words: Compound was evaluated for aggregation properties on human platelets at 10/1.5 uM (Dose ratio defined as the ratio of the concentrations of the agonist producing recorder unit responses in the presence and in the absence of the inhibitor); Inhi bition.
Experiment [22] is filed under the species Homo sapiens. Briefly: Compound was evaluated for aggregation properties on human platelets at 1.3 uM; Irreversible. In kind it is functional. In a few lines: as §1
Experiment [23] is filed under the species Homo sapiens. Briefly: Compound was evaluated for aggregation properties on human platelets at 10 uM (highest concentration tested); No effect. In kind it is functional, organism-based.

Turning to `CC1(C)C2CC1[C@H](C/C=C\CCCC(=O)O)[C@H]2/C=C/[C@H](O)COc1ccc(F)cc1` (some centres undefined), in the experiment filed under Homo sapiens [1], the Aggregation response result is “Reversible”.

For the compound `CCCCC[C@@H](O)/C=C/[C@H]1C2CC([C@@H]1C/C=C\CCCC(=O)O)C2(C)C` (some centres undefined), the Aggregation response result in the experiment listed under Homo sapiens [2] is reported as “Inhibition”.

As for `CCCCCC(=O)/C=C/[C@H]1C2COC(C2)[C@@H]1C/C=C\CCCC(=O)O` (some centres undefined), the Aggregation response result in the experiment filed under Homo sapiens [3] is “inactive”.

As for `O=C(O)CCC/C=C\C[C@H]1C2CCC(C2)[C@@H]1/C=C/[C@@H](O)COc1ccc(Cl)cc1` (some centres undefined), the Aggregation response result in the experiment listed under Homo sapiens [4] was “Irreversible”.

Consider `O=C(O)CCC/C=C\C[C@H]1C2C=CC(C2)[C@@H]1/C=C/[C@@H](O)CCc1ccc(Cl)cc1` (some centres undefined), for which the Aggregation response result in the experiment listed under Homo sapiens [5] is listed as “Shape change only”.

For `CCCCC[C@](C)(O)/C=C/[C@H]1C2CCC(C2)[C@@H]1C/C=C\CCCC(=O)O` (some centres undefined), the Aggregation response result in the experiment filed under Homo sapiens [6] is listed as “Irreversible”.

As to `O=C(O)CCC/C=C\C[C@H]1C2CCC(C2)[C@@H]1/C=C/[C@@H](O)COc1ccc(F)cc1` (some centres undefined), the Aggregation response result in the experiment listed under Homo sapiens [7] is listed as “Irreversible”.

In the case of `CCCCC[C@@H](O)/C=C/[C@H]1C2COC(C2)[C@@H]1C/C=C\CCCC(=O)O` (some centres undefined), the Aggregation response entry in the experiment listed under Homo sapiens [8] is recorded as “Shape change only”.

With `O=C(O)CCC/C=C\C[C@H]1C2C=CC(C2)[C@@H]1/C=C/[C@H](O)COc1ccc(F)cc1` (some centres undefined), the Aggregation response entry in the experiment listed under Homo sapiens [9] is “Irreversible”.

As to `CCCCC[C@H](O)/C=C/[C@H]1C2CCC(C2)[C@@H]1C/C=C\CCCC(=O)O` (some centres undefined), the Aggregation response entry in the experiment listed under Homo sapiens [10] is on record as “Reversible”.

Take `CC1(C)C2CC1[C@H](C/C=C\CCCC(=O)O)[C@H]2/C=C/[C@@H](O)COc1ccc(F)cc1` (some centres undefined): the Aggregation response result in the experiment filed under Homo sapiens [11] was “Irreversible”.

As for `CCCCC[C@H](O)/C=C/[C@H]1C2CC(CO2)[C@@H]1C/C=C\CCCC(=O)O` (some centres undefined), the Aggregation response entry in the experiment listed under Homo sapiens [12] is “Irreversible”.

`CCCCC[C@H](O)/C=C/[C@H]1C2COC(C2)[C@@H]1C/C=C\CCCC(=O)O` (some centres undefined): in the experiment filed under Homo sapiens [13], the Aggregation response entry is recorded as “Irreversible”.

`O=C(O)CCC/C=C\C[C@H]1C2C=CC(C2)[C@@H]1/C=C/[C@@H](O)COc1ccc(F)cc1` (some centres undefined): in the experiment filed under Homo sapiens [14], the Aggregation response entry is on record as “Irreversible”.

As for `CCCCC[C@@](C)(O)/C=C/[C@H]1C2CCC(C2)[C@@H]1C/C=C\CCCC(=O)O` (some centres undefined), in the experiment listed under Homo sapiens [15], the Aggregation response entry is reported as “Inhibition”.

Consider `O=C(O)CCC/C=C\C[C@H]1C2CCC(C2)[C@@H]1/C=C/[C@H](O)COc1ccc(Cl)cc1` (some centres undefined), for which, in the experiment filed under Homo sapiens [16], the Aggregation response result is “Irreversible”.

For `CCCCC[C@H](O)/C=C/[C@H]1C2CC([C@@H]1C/C=C\CCCC(=O)O)C2(C)C` (some centres undefined), the Aggregation response result in the experiment listed under Homo sapiens [17] and in the experiment filed under Homo sapiens [18] was “Inhibition” throughout.

For `CCCCC[C@@H](O)/C=C/[C@H]1C2CCC(CC2)[C@@H]1C/C=C\CCCC(=O)O`, the Aggregation response entry in the experiment listed under Homo sapiens [19] is recorded as “Inhibition”.

For the compound `O=C(O)CCC/C=C\C[C@H]1C2C=CC(C2)[C@@H]1/C=C/[C@H](O)CCc1ccc(Cl)cc1` (some centres undefined), the Aggregation response result in the experiment filed under Homo sapiens [20] was “inactive”.

Turning to `CCCCC[C@@H](O)/C=C/[C@H]1C2CCC(C2)[C@@H]1C/C=C\CCCC(=O)O` (some centres undefined), in the experiment listed under Homo sapiens [21], the Aggregation response entry is on record as “Inhibition”.

Consider `CCCCC[C@H](O)/C=C/[C@H]1C2CCC(CC2)[C@@H]1C/C=C\CCCC(=O)O`, for which the Aggregation response result in the experiment listed under Homo sapiens [22] is listed as “Irreversible”.

Take `O=C(O)CCC/C=C\C[C@H]1C2C=CC(C2)[C@@H]1/C=C/C(=O)COc1ccc(F)cc1` (some centres undefined): the Aggregation response result in the experiment listed under Homo sapiens [23] was “inactive”.

Take `O=C(O)CCC/C=C\C[C@H]1C2CCC(C2)[C@@H]1/C=C/[C@H](O)COc1ccc(F)cc1` (some centres undefined): the Aggregation response entry in the experiment filed under Homo sapiens [22] is on record as “Irreversible”.
